A short description of assay [1]: Binding affinity to Escherichia coli DNA polymerase 3 subunit beta expressed in Escherichia coli BL21 by SPR analysis. Summed up: (§1)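 N-His-tagged E. coli β clamp (dnaN in pET15b, BL21, IPTG-induced at 28 C; Ni-NTA then MonoQ) was analysed by SPR on a chip carrying immobilized P1 peptide. For direct binding, β at 0.125–2 μM was injected at 50 μL/min, and background-subtracted data were fit to a 1:1 Langmuir model. For competition, β (0.25 μM) was premixed with peptide (1.5 nM–100 μM) and injected. IC50 came from % binding inhibition; Ki = (1 + KA[β])/IC50 and ΔG = RT ln Ki.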

A short description of assay [2]: Inhibition of Escherichia coli DNA polymerase 3.
Assay [3] in a line: Inhibition of Escherichia coli DNA polymerase 3 subunit beta-dependent elongation activity expressed in Escherichia coli BL21 after 2 hrs by competitive biochemical assay. The method in brief: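 Assay run in 40 mM HEPES pH 7.5 with 80 mM K-glutamate, BSA, 16% glycerol, NP40 and 8 mM DTT. Primed 30/90-mer duplex (1 nM) was loaded at 37 C with SSB (90 nM), ATP (200 μM) and MgCl2 (7.5 mM), then γ complex (1 nM) and β dimer (5 nM). Mixtures took peptide or DMSO for 5 min at RT plus 2 h at 4 C.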

Assay [4] can be described thus: Binding affinity to Escherichia coli DNA polymerase 3 subunit beta expressed in Escherichia coli BL21 by ITC assay. The method in brief:
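ITC at 25 C: peptide (400 μM) was injected in 2 μL steps into His-tagged β clamp (20 or 30 μM) in 10 mM Hepes pH 7.4, 0.15 M NaCl, 3 mM EDTA, 0.005% P20. Heats were corrected using peptide-into-buffer controls.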
For orientation: ITC needs no label: the signal is the heat of the interaction.

For assay [5], the system named is Escherichia coli. Nature of the assay: Ratio of ull length DNA polymerase 4 IC50 to compound IC50 for Escherichia coli DNA polymerase 3 subunit beta by SPR analysis. For orientation: SPR reads the build-up and loss of mass on a sensor chip optically.
The subject of assay [6] is Escherichia coli. Nature of the assay: Ratio of ull length DNA polymerase 4 Kd to compound Kd for Escherichia coli DNA polymerase 3 subunit beta by ITC assay.
A short description of assay [7]: Binding affinity to Escherichia coli DNA polymerase 3 subunit beta expressed in Escherichia coli BL21 assessed as dissociation constant by SPR analysis. Summed up:
as §1

Where a SMILES comes first, the peptide text is derived from it. [ ]: non-standard residue; d: D form. Phe(3,4-Cl2) = N[C@@H](Cc1ccc(Cl)c(Cl)c1)C(=O)O; Phe(4-Br) = N[C@@H](Cc1ccc(Br)cc1)C(=O)O; Phe(4-Cl) = N[C@@H](Cc1ccc(Cl)cc1)C(=O)O; Phe(4-Me) = Cc1ccc(C[C@H](N)C(=O)O)cc1; hCha = N[C@@H](CCC1CCCCC1)C(=O)O; tBuAla = CC(C)(C)C[C@H](N)C(=O)O; Cha = N[C@@H](CC1CCCCC1)C(=O)O

One may read the IC50 as the concentration that gives 50% inhibition. For `CC(=O)N[C@@H](CCC(N)=O)C(=O)N[C@@H](CCC(C)C)C(=O)N[C@@H](CC(=O)O)C(=O)N[C@@H](CC(C)C)C(=O)N[C@@H](Cc1ccccc1)C(=O)O`, in assay [1], the IC50 is 740 nM and the “Ka (inhibitor association constant, 1/M; higher = tighter)” value came to 1.84 ×10⁶ /M.

As usually defined, the Ki is a measure of affinity in units of concentration, obtained from inhibition or displacement. `CCOc1cc(/C=C2\SC(=S)N(CC(=O)O)C2=O)c(Br)c(Br)c1O` returned a Ki in assay [2] of 10000 nM.

For `CC(C)C[C@H](NC(=O)[C@H](CC(=O)O)NC(=O)[C@H](CC(C)C)NC(=O)[C@@H](N)CCC(N)=O)C(=O)N[C@@H](Cc1ccccc1)C(=O)O`, in assay [1], the IC50 was 12400 nM and the “Ka (inhibitor association constant, 1/M; higher = tighter)” value was determined as 0.11 ×10⁶ /M.

A word on the Kd: it is the concentration at which binding is half-saturated. `CC(=O)N[C@@H](CCC(N)=O)C(=O)N[C@@H](CC(C)C)C(=O)N[C@@H](CC(=O)O)C(=O)N[C@@H](CC(C)C)C(=O)N[C@@H](Cc1ccccc1)C(=O)O`: the 50% inhibitory concentration (IC50) was found to be 1120 nM in assay [1] and 4500 nM in assay [3]. For the same compound, in assay [1], the “Ka (inhibitor association constant, 1/M; higher = tighter)” value was found to be 1.2 ×10⁶ /M. Moreover, the Kd in assay [4] is 613 nM.

In the case of `CC(=O)N[C@@H](CCC(N)=O)C(=O)N[C@@H](CC1CCCCC1)C(=O)N[C@@H](CC(=O)O)C(=O)N[C@@H](CC(C)C)C(=O)N[C@@H](Cc1ccccc1)C(=O)O` (Ac-Q[Cha]DLF-OH), in assay [1], the IC50 came out at 170 nM and the “Ka (inhibitor association constant, 1/M; higher = tighter)” value amounted to 8.01 ×10⁶ /M. The compound also showed an IC50 in assay [3] of 2800 nM. The same compound gave a dissociation constant Kd in assay [4] of 222 nM.

As for `CC(=O)N[C@@H](CCC(N)=O)C(=O)N[C@@H](CC1CCCCC1)C(=O)N[C@@H](CC(=O)O)C(=O)N[C@@H](CC(C)C)C(=O)N[C@@H](Cc1ccc(Cl)c(Cl)c1)C(=O)O` (Ac-Q[Cha]DL[Phe(3,4-Cl2)]-OH), in assay [5], the Ratio IC50 is 4. In assay [3], this compound yielded an IC50 of 125 nM. In addition, the Ratio in assay [6] worked out at 4. In assay [4], the Kd was determined as 55 nM.

For `CC(=O)N[C@@H](CCC(N)=O)C(=O)N[C@@H](CC1CCCCC1)C(=O)N[C@@H](CC(=O)O)C(=O)N[C@@H](CC(C)C)C(=O)N[C@@H](Cc1ccc(Br)cc1)C(=O)O` (Ac-Q[Cha]DL[Phe(4-Br)]-OH), the IC50 in assay [1] is 96 nM; in assay [3], 250 nM. In addition, in assay [1], the “Ka (inhibitor association constant, 1/M; higher = tighter)” value was 13.49 ×10⁶ /M. This compound also displayed a Kd in assay [4] of 136 nM.

Regarding `CC(=O)N[C@@H](CCC(N)=O)C(=O)N[C@@H](CC1CCCCC1)C(=O)N[C@@H](CC(=O)O)C(=O)N[C@@H](CC(C)C)C(=O)N[C@@H](Cc1ccc(Cl)cc1)C(=O)O` (Ac-Q[Cha]DL[Phe(4-Cl)]-OH), in assay [1], the IC50 came to 160 nM and the “Ka (inhibitor association constant, 1/M; higher = tighter)” value was 13.7 ×10⁶ /M. The compound also displayed an IC50 in assay [3] of 300 nM. This compound also had a Kd in assay [4] of 89 nM.

As to `CC(=O)N[C@@H](CCC(N)=O)C(=O)N[C@@H](CC1CCCCC1)C(=O)N[C@@H](CC(=O)O)C(=O)N[C@@H](CC(C)C)C(=O)N[C@@H](Cc1ccc(C)cc1)C(=O)O` (Ac-Q[Cha]DL[Phe(4-Me)]-OH), in assay [1], the half-inhibitory concentration (IC50) came to 260 nM and the “Ka (inhibitor association constant, 1/M; higher = tighter)” value is 8.43 ×10⁶ /M. The IC50 in assay [3] is 2000 nM. Moreover, the Kd in assay [4] came to 362 nM.

Take `CC(=O)N[C@@H](CCC(N)=O)C(=O)N[C@@H](CCC1CCCCC1)C(=O)N[C@@H](CC(=O)O)C(=O)N[C@@H](CC(C)C)C(=O)N[C@@H](Cc1ccccc1)C(=O)O` (Ac-Q[hCha]DLF-OH): in assay [1], the IC50 was found to be 82800 nM and the Ka (inhibitor association constant, 1/M; higher = tighter) was 0.0164 ×10⁶ /M.

On to `CC(=O)N[C@@H](CCC(N)=O)C(=O)N[C@@H](CC(C)(C)C)C(=O)N[C@@H](CC(=O)O)C(=O)N[C@@H](CC(C)C)C(=O)N[C@@H](Cc1ccccc1)C(=O)O` (Ac-Q[tBuAla]DLF-OH), for which, in assay [1], the IC50 is 990 nM and the “Ka (inhibitor association constant, 1/M; higher = tighter)” value amounted to 1.36 ×10⁶ /M.

On to H-RQLVFL-OH, for which the IC50 in assay [1] is 256000 nM.

As for H-RQLVLF-OH, in assay [1], the IC50 came to 8620 nM and the “Ka (inhibitor association constant, 1/M; higher = tighter)” value worked out at 0.15 ×10⁶ /M. For the same compound, in assay [3], the IC50 came out at 7000 nM. This compound showed a Kd in assay [4] of 2320 nM.

On to H-RQLVLGL-OH, for which, in assay [1], the IC50 is 8850 nM and the “Ka (inhibitor association constant, 1/M; higher = tighter)” value is recorded as 0.15 ×10⁶ /M. The equilibrium dissociation constant (Kd) in assay [7] was found to be 285 nM. Further, in assay [4], binding was characterised by a dissociation constant (Kd) of 1580 nM.

As for H-RQLVLL-OH, in assay [1], the IC50 was 21500 nM and the “Ka (inhibitor association constant, 1/M; higher = tighter)” value was 0.0063 ×10⁶ /M.

(Values after ChEMBL document CHEMBL1800039, “Structure-based design of short peptide ligands binding onto the E. coli processivity ring” (J Med Chem, 2011).)
